{"source": "ChEMBL document CHEMBL1122902", "about": "“Synthesis of the antileukemic agents 5,10-dideazaaminopterin and 5,10-dideaza-5,6,7,8-tetrahydroaminopterin” (J Med Chem, 1985)", "key": {"Thymidylate synthase": {"biological_target": "T1, Thymidylate synthase (Lactobacillus casei, UniProt P00469)", "T1 sequence (P00469 whole entry)": "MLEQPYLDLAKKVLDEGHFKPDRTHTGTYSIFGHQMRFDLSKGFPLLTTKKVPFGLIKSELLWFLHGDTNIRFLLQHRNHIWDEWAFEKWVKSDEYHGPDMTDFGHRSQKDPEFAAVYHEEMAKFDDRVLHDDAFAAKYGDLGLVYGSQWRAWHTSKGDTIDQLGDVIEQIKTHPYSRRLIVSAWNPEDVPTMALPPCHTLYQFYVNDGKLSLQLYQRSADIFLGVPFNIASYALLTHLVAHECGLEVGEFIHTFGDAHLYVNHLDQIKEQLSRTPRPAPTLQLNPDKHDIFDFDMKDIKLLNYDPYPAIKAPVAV", "assay": "In vitro inhibitory concentration against Lactobacillus casei thymidylate synthetase", "set-up": "species or system Lacticaseibacillus casei"}, "Mus musculus [1]": {"species_on_record": "Mus musculus", "assay": "(§1) Inhibitory concentration against the growth of L1210 murine leukemia cells in tissue culture.", "type": "functional, cell-based"}, "[2]": {"biological_target": "T2, Folylpolyglutamate synthase, mitochondrial (Mus musculus) (UniProt P48760)", "T2 sequence (whole entry)": "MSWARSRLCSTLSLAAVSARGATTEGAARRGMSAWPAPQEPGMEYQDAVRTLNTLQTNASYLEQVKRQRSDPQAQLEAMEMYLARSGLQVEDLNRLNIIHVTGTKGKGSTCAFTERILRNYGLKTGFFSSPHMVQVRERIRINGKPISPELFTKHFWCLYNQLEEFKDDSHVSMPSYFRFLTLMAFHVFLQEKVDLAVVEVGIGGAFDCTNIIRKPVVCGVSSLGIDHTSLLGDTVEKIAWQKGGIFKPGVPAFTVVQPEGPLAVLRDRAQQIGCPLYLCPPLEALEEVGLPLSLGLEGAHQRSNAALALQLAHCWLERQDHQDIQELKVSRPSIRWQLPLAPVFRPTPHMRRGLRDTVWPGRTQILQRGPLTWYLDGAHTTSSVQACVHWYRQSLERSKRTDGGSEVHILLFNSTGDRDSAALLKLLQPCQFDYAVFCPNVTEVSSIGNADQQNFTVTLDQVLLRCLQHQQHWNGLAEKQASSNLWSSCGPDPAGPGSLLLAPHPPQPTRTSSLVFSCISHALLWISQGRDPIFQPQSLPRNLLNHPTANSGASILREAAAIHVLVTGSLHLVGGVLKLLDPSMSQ", "assay": "Activity (relative Vmax) was evaluated in vitro by purified mouse liver folate polyglutamate synthetase (FPGS).", "method_in_brief": "(§2)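 Full saturation curves used duplicate assays at each of six concentrations, usually spanning 0.2–3 apparent Km. Kinetic values were derived by the Cleland method. Each value is expressed as a proportion of the PteGlu value from saturation curves run in the same experiment.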"}, "[3]": {"biological_target": "T2, Folylpolyglutamate synthase, mitochondrial (Mus musculus)", "assay": "Activity (relative Km ) was evaluated in vitro by purified mouse liver folate polyglutamate synthetase (FPGS).", "method_in_brief": "as §2"}, "L1210 [4]": {"test_system": "L1210", "assay": "as §1", "type": "functional, cell-based", "conditions": "Mus musculus"}, "L1210 [5]": {"test_system": "L1210", "assay": "(§3) In vivo activity(%ILS) at optimal dose of 4 mg/kg, by intraperitoneal administration in BDF1 mice against L1210 leukemia cells", "type": "functional", "conditions": "Mus musculus, L1210, ip"}, "Mus musculus [6]": {"test_system": "Mus musculus", "assay": "In vivo activity (survivors) at optimal dose of 4 mg/kg, by intraperitoneal administration in BDF1 mice against L1210 leukemia cells; […] given as 0/10", "type": "functional"}, "L1210 [7]": {"test_system": "L1210", "assay": "as §1", "conditions": "Mus musculus"}, "Mus musculus [8]": {"test_system": "Mus musculus", "assay": "as §3", "type": "functional", "conditions": "L1210, ip"}, "[9]": {"biological_target": "T2, Folylpolyglutamate synthase, mitochondrial (Mus musculus)", "assay": "Activity (relative Km) was evaluated in vitro by purified mouse liver folate polyglutamate synthetase (FPGS).", "method_in_brief": "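Partially purified mouse liver FPGS incubated with each substrate for 1 h at 37 °C. Full saturation curves were run in duplicate at six concentrations, usually 0.2–3 apparent Km, and products were isolated. Kinetic constants came from Cleland analysis. Km is expressed relative to PteGlu, taken from saturation curves run in the same experiment.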"}, "Mus musculus [10]": {"test_system": "Mus musculus", "assay": "In vivo activity (survivors) at optimal dose of 4mg/kg, by intraperitoneal administration in BDF1 mice against L1210 leukemia cells; […] given as 4/21", "type": "functional"}, "Mus musculus [11]": {"test_system": "Mus musculus", "assay": "In vivo activity(%ILS) at optimal dose of 1 mg/kg, by intraperitoneal administration in BDF1 mice against L1210 leukemia cells", "type": "functional", "conditions": "L1210, ip"}, "Mus musculus [12]": {"test_system": "Mus musculus", "assay": "In vivo activity (survivors) at optimal dose of 1 mg/kg, by intraperitoneal administration in BDF1 mice against L1210 leukemia cells; […] given as 5/22", "type": "functional"}}, "data": [{"smiles": "Nc1nc2ncc(CCc3ccc(C(=O)N[C@@H](CCC(=O)O)C(=O)O)cc3)cc2c(=O)[nH]1", "values": [{"measurement": "IC50", "setting": "Thymidylate synthase", "value": 77, "unit": "µM"}]}, {"smiles": "Nc1nc(O)c2c(n1)NCC(CCc1ccc(C(=O)NC(CCC(=O)O)C(=O)O)cc1)C2", "note": "(stereo not given)", "values": [{"measurement": "IC50", "setting": "Thymidylate synthase", "value": "> 1000", "unit": "µM"}, {"measurement": "IC50", "setting": "Mus musculus [1]", "value": 0.059, "unit": "µM"}, {"measurement": "Relative Vmax", "setting": "[2]", "value": 1.24}, {"measurement": "Relative Km", "setting": "[3]", "value": 0.05}]}, {"smiles": "Nc1nc(N)c2nc(CNc3ccc(C(=O)N[C@@H](CCC(=O)O)C(=O)O)cc3)cnc2n1", "note": "[AMINOPTERIN]", "values": [{"measurement": "IC50", "setting": "L1210 [4]", "value": 0.0021, "unit": "µM"}, {"measurement": "Relative Vmax", "setting": "[2]", "value": 1.5}, {"measurement": "Relative Km", "setting": "[3]", "value": 0.21}]}, {"smiles": "Nc1nc(=O)c2nc(CNc3ccc(C(=O)N[C@@H](CCC(=O)O)C(=O)O)cc3)cnc2[nH]1", "values": [{"measurement": "Relative Vmax", "setting": "[2]", "value": 1}, {"measurement": "Km app", "setting": "[3]", "value": 1, "unit": "rel"}]}, {"smiles": "CN(Cc1cnc2nc(N)nc(N)c2n1)c1ccc(C(=O)N[C@@H](CCC(=O)O)C(=O)O)cc1", "note": "[METHOTREXATE]", "values": [{"measurement": "ILS at 4 mg/kg", "setting": "L1210 [5]", "value": 85, "unit": "%"}, {"measurement": "Survivors", "setting": "Mus musculus [6]", "value": 0}, {"measurement": "IC50", "setting": "L1210 [7]", "value": 0.01, "unit": "µM"}]}, {"smiles": "Nc1nc(N)c2cc(CCc3ccc(C(=O)NC(CCC(=O)O)C(=O)O)cc3)cnc2n1", "note": "(stereo not given)", "values": [{"measurement": "IC50", "setting": "Thymidylate synthase", "value": 92, "unit": "µM"}, {"measurement": "ILS at 4 mg/kg", "setting": "Mus musculus [8]", "value": 130, "unit": "%"}, {"measurement": "IC50", "setting": "L1210 [4]", "value": 0.017, "unit": "µM"}, {"measurement": "Relative Km", "setting": "[9]", "value": 0.86}, {"measurement": "Relative Vmax", "setting": "[2]", "value": 0.35}, {"measurement": "Survivors", "setting": "Mus musculus [10]", "value": 4}]}, {"smiles": "Nc1nc(O)c2c(n1)NCC(CNc1ccc(C(=O)N[C@@H](CCC(=O)O)C(=O)O)cc1)N2", "note": "(stereo not given in full)", "values": [{"measurement": "Relative Vmax", "setting": "[2]", "value": 1.31}, {"measurement": "Relative Km", "setting": "[3]", "value": 0.051}]}, {"smiles": "Nc1nc(O)c2cc(CCc3ccc(C(=O)N[C@@H](CCC(=O)O)C(=O)O)cc3)cnc2n1", "values": [{"measurement": "IC50", "setting": "Mus musculus [1]", "value": "> 100", "unit": "µM"}, {"measurement": "Relative Vmax", "setting": "[2]", "value": 0.9}, {"measurement": "Relative Km", "setting": "[3]", "value": 0.68}]}, {"smiles": "Nc1nc(N)c2c(n1)NCC(CCc1ccc(C(=O)NC(CCC(=O)O)C(=O)O)cc1)C2", "note": "(stereo not given)", "values": [{"measurement": "IC50", "setting": "Thymidylate synthase", "value": 920, "unit": "µM"}, {"measurement": "ILS at 1 mg/kg", "setting": "Mus musculus [11]", "value": 111, "unit": "%"}, {"measurement": "IC50", "setting": "L1210 [4]", "value": 0.0033, "unit": "µM"}, {"measurement": "Survivors", "setting": "Mus musculus [12]", "value": 5}, {"measurement": "Relative Vmax", "setting": "[2]", "value": 1.61}, {"measurement": "Relative Km", "setting": "[3]", "value": 0.23}]}]}
